Results published in ChEMBL document CHEMBL1158511, “Tricyclic dihydroquinazolinones as novel 5-HT2C selective and orally efficacious anti-obesity agents” (Bioorg Med Chem Lett, 2010).

Key:
Cytochrome P450 2D6 = Cytochrome P450 2D6 (Homo sapiens, UniProt P10635); assay: Inhibition of CYP2D6; format: ADME
[1] = AUC in Sprague-Dawley rat at 10 mg/kg, po after 4 hrs; format: ADME, organism-based; parameters: time < 4 hr, dose 10 mg/kg, route oral; conditions: plasma
Summary of the method: (§1)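 Male Sprague–Dawley rats were dosed po only at 1 or 10 mpk. Values are means of 2 animals. AUC was collected over 4 h. Plasma and total brain levels were taken at 4 h post dose.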

[2] = target: T1, 5-hydroxytryptamine receptor 2A (Homo sapiens, UniProt P28223); assay: Agonist activity at human recombinant 5HT2A receptor expressed in HEK293E cells by FLIPR assay; format: functional, cell-based
T1 sequence (P28223 whole entry): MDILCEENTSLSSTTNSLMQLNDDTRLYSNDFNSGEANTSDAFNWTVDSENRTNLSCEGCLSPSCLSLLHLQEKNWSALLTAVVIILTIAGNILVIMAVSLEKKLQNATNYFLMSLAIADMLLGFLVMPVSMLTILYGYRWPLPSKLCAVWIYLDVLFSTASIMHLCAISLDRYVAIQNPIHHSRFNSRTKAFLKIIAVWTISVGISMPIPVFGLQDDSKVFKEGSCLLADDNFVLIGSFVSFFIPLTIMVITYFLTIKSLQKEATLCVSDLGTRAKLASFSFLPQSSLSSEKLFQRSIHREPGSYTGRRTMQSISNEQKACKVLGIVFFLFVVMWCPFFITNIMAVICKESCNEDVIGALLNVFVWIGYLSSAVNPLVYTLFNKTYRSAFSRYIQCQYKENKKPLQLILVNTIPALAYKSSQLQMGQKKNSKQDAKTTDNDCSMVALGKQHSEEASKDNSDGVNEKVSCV
Summary of the method: (§2)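 Calcium mobilization measured by FLIPR in HEK293E cells expressing human 5-HT2A, 5-HT2B or 5-HT2C receptor. Values are means of ≥2 independent 12-point dose-response curves (n ≥4 where SD is given). mCPP is the positive control.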

[3] = target: T2, 5-hydroxytryptamine receptor 2B (Homo sapiens, UniProt P41595); assay: Agonist activity at human recombinant 5HT2B receptor expressed in HEK293E cells by FLIPR assay; format: functional, cell-based; summary of the method: as §2
T2 sequence (P41595 whole entry): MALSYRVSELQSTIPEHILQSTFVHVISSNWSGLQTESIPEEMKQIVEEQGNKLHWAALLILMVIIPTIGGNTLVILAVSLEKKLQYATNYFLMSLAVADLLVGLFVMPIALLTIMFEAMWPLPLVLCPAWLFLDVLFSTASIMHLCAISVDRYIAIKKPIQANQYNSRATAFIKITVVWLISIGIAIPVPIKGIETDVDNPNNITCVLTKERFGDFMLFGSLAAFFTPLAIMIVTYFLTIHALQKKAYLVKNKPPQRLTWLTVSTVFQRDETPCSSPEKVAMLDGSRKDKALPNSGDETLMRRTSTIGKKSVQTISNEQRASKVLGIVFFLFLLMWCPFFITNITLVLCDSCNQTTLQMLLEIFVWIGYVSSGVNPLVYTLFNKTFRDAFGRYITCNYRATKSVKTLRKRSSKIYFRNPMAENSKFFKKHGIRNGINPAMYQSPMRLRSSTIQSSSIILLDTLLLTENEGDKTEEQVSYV

[4] = Half life in Sprague-Dawley rat at 1 mg/kg, po; format: ADME, organism-based; parameters: dose 1 mg/kg, route oral; conditions: in vivo
Summary of the method: (§3)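 Male Sprague–Dawley rats were dosed at 1 mpk iv and po. Values are means of 3 animals per route.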

[5] = Half life in Sprague-Dawley rat at 1 mg/kg, iv; format: ADME, organism-based; parameters: dose 1 mg/kg, route intravenous; conditions: in vivo; summary of the method: as §3
[6] = Tmax in Sprague-Dawley rat at 10 mg/kg, po; format: ADME, organism-based; parameters: dose 10 mg/kg, route oral; conditions: in vivo; summary of the method: as §1
[7] = AUC in Sprague-Dawley rat at 1 mg/kg, po after 4 hrs; format: ADME, organism-based; parameters: time < 4 hr, dose 1 mg/kg, route oral; conditions: plasma; summary of the method: as §1
CYP2C19 = CYP2C19 (Homo sapiens, UniProt P33261); assay: Inhibition of CYP2C19 at 10 uM; format: ADME
Chain of CYP2C19 (P33261 whole entry): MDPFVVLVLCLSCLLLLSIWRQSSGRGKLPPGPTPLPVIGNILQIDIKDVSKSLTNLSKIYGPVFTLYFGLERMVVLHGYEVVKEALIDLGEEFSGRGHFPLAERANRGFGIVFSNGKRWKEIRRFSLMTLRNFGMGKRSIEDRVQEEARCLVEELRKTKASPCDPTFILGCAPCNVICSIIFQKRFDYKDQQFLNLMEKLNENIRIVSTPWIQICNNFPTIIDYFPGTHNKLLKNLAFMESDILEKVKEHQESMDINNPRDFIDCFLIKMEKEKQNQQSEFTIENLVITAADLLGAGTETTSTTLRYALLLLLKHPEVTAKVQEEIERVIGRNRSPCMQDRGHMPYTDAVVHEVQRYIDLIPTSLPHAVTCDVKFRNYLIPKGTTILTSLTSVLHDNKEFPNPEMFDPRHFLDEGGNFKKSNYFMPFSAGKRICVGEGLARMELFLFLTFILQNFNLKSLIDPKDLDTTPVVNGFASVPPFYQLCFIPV

[8] = Volume of distribution at steady state in Sprague-Dawley rat at 1 mg/kg, iv; format: ADME, organism-based; parameters: dose 1 mg/kg, route intravenous; conditions: in vivo, read-out: Vdss; summary of the method: as §3
Brain [9] = assay: Drug level in Sprague-Dawley rat brain at 10 mg/kg, po after 4 hrs; format: ADME, organism-based; parameters: dose 10 mg/kg, route oral; conditions: in vivo; summary of the method: as §1
[10] = Plasma concentration in Sprague-Dawley rat at 10 mg/kg, po after 4 hrs; format: ADME, organism-based; parameters: dose 10 mg/kg, route oral; summary of the method: as §1
Cytochrome P450 1A2 = target: T3, Cytochrome P450 1A2 (Homo sapiens, UniProt P05177); assay: Inhibition of CYP1A2; format: ADME
T3 sequence (P05177 whole entry): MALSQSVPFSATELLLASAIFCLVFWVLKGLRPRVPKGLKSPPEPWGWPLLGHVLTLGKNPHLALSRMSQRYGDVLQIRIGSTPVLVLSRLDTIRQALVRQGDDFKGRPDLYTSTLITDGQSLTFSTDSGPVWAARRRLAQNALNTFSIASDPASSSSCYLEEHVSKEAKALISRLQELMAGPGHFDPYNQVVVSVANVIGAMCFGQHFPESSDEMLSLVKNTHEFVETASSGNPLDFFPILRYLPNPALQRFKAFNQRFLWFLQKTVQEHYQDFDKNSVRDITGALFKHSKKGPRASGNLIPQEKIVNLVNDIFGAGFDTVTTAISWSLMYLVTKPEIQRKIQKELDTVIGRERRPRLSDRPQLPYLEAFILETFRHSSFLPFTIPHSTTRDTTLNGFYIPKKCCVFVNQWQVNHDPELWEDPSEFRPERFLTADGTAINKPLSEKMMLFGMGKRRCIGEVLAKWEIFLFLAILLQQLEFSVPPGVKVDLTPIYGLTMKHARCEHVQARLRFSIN

[11] = target: T2, 5-hydroxytryptamine receptor 2B; assay: Displacement of [3H]LSD from human recombinant 5HT2B receptor expressed in HEK293E cells
Brain [12] = assay: Drug level in Sprague-Dawley rat brain at 1 mg/kg, po after 4 hrs; format: ADME, organism-based; parameters: dose 1 mg/kg, route oral; conditions: in vivo; summary of the method: as §1
[13] = Oral bioavailability in Sprague-Dawley rat at 1 mg/kg; format: ADME, organism-based; conditions: in vivo; summary of the method: as §3
Rattus norvegicus [14] = species: Rattus norvegicus; assay: Toxicity in Sprague-Dawley rat; format: organism-based; conditions: in vivo
CYP3A4 = CYP3A4 (Homo sapiens, UniProt P08684); assay: Inhibition of CYP3A4 at 10 uM; format: ADME
Chain of CYP3A4 (P08684 whole entry): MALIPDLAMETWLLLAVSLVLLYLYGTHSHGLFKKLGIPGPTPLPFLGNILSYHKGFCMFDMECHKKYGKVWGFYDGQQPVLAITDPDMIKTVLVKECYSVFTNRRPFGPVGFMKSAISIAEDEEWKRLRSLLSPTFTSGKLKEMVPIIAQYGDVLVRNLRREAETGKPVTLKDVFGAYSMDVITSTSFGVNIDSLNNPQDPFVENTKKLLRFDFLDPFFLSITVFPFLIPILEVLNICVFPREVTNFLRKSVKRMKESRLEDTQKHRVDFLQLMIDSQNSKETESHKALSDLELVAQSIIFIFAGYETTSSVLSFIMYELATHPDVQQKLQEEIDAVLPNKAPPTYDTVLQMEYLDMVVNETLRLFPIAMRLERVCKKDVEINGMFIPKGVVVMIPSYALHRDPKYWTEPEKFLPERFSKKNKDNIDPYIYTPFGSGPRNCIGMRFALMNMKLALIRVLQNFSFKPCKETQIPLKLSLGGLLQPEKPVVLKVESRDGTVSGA

[15] = target: T4, 5-hydroxytryptamine receptor 2C (Homo sapiens, UniProt P28335); assay: Displacement of [125I]DOI from human recombinant 5HT2C receptor expressed in HEK293E cells; format: cell-based
T4 sequence (P28335 whole entry): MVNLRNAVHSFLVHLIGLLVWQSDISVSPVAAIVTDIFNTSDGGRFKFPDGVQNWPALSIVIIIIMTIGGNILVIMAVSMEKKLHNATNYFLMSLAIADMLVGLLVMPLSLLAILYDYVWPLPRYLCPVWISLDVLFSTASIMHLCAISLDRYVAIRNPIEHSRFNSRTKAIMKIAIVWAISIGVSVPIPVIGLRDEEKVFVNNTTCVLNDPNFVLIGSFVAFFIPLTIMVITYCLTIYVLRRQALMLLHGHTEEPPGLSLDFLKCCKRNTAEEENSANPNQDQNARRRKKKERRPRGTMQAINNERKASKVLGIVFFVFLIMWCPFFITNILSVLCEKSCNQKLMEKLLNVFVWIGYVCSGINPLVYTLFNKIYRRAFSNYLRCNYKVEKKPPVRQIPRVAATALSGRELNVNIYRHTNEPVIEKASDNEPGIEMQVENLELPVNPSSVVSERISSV
Summary of the method: (§4)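 Radioligand binding with [125I]DOI at the human 5-HT2C or 5-HT2A receptor. Ki is the mean of ≥2 independent 12-point dose-response curves (n ≥4 where SD is given).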

Cytochrome P450 2C9 = Cytochrome P450 2C9 (Homo sapiens, UniProt P11712); assay: Inhibition of CYP2C9; format: ADME
Cytochrome P450 2C19 = Cytochrome P450 2C19 (Homo sapiens, UniProt P33261); assay: Inhibition of CYP2C19; format: ADME
Chain of Cytochrome P450 2C19 (P33261 whole entry): as the sequence (P33261 whole entry) above

[16] = Cmax in Sprague-Dawley rat at 10 mg/kg, po; format: ADME, organism-based; parameters: dose 10 mg/kg, route oral; conditions: in vivo; summary of the method: as §1
[17] = AUC (0 to infinity) in Sprague-Dawley rat at 1 mg/kg, po; format: ADME, organism-based; parameters: time infinity, dose 1 mg/kg, route oral; conditions: plasma; summary of the method: as §3
[18] = AUC (0 to infinity) in Sprague-Dawley rat at 1 mg/kg, iv; format: ADME, organism-based; parameters: time infinity, dose 1 mg/kg, route intravenous; conditions: plasma; summary of the method: as §3
hERG = hERG (Homo sapiens, UniProt Q12809); assay: Inhibition of human ERG at 10 uM by patch clamp method
Chain of hERG (Q12809 whole entry): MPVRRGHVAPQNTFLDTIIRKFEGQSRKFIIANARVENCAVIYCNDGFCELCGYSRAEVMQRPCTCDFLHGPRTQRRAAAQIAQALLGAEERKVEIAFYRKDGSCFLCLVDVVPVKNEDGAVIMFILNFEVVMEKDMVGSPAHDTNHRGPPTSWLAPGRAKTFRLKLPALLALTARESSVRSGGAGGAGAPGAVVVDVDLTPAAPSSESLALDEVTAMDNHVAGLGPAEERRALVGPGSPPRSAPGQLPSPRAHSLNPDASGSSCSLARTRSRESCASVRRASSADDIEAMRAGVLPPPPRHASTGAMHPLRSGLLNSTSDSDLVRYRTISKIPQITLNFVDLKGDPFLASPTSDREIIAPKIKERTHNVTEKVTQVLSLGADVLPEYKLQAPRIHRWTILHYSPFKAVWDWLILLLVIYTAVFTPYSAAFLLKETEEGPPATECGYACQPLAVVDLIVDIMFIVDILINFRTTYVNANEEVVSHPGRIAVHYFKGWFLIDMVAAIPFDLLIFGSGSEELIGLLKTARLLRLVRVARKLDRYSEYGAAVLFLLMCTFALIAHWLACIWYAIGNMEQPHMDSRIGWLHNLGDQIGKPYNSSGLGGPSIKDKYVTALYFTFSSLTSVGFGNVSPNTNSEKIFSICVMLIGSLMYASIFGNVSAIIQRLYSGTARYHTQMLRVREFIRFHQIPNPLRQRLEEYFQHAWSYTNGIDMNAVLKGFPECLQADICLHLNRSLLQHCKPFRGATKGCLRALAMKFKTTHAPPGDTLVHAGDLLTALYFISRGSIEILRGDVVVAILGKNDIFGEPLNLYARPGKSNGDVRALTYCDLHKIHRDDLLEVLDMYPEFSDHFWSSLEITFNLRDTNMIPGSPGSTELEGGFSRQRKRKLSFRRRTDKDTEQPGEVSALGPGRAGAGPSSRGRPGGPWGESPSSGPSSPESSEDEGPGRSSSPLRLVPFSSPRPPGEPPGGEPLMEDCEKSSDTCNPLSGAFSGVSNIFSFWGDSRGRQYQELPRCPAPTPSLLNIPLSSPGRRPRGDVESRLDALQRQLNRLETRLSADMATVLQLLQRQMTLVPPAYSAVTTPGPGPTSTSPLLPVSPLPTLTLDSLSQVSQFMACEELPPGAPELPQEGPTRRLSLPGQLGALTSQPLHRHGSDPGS

Rattus norvegicus [19] = assay: Antiobesity activity in Sprague-Dawley rat assessed as reduction of caloric intake at 30 mg/kg, po after 4 days; format: functional; parameters: scale not given: the % may be the effect or the level left
Summary of the method: (§5)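 Male Sprague–Dawley rats, about 240 g (n = 8), were dosed orally once daily for 4 days with compound or vehicle (14% propylene glycol, 1% tween, 85% water, v/v/v). Body weight, food and water intake were measured daily and compared with vehicle.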

[20] = Plasma concentration in Sprague-Dawley rat at 1 mg/kg, po after 4 hrs; format: ADME, organism-based; parameters: dose 1 mg/kg, route oral; summary of the method: as §1
CYP2D6 = CYP2D6 (Homo sapiens, UniProt P10635); assay: Inhibition of CYP2D6 at 10 uM; format: ADME
Chain of CYP2D6 (P10635 whole entry): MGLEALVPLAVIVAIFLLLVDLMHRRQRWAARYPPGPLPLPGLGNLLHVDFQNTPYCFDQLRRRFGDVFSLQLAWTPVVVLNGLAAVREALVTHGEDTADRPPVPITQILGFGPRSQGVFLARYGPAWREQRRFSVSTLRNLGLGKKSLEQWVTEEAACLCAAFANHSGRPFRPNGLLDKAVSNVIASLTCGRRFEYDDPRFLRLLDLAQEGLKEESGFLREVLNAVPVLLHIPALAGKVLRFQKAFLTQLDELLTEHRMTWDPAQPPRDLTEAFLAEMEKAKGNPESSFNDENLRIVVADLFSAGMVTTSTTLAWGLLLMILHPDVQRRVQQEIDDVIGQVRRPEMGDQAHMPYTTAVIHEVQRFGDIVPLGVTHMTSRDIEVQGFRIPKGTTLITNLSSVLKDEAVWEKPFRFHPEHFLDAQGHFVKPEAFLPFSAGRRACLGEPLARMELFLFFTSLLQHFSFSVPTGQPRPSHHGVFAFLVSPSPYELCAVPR

[21] = Cmax in Sprague-Dawley rat at 1 mg/kg, po; format: ADME, organism-based; parameters: dose 1 mg/kg, route oral; conditions: in vivo; summary of the method: as §1
Rattus norvegicus [22] = assay: Antiobesity activity in Sprague-Dawley rat assessed as reduction of food intake at 10 mg/kg, po after 20 hrs; format: functional; parameters: scale not given: the % may be the effect or the level left
[23] = target: T4, 5-hydroxytryptamine receptor 2C; assay: Agonist activity at human recombinant 5HT2C receptor expressed in HEK293E cells by FLIPR assay; format: functional, cell-based; summary of the method: as §2
[24] = Tmax in Sprague-Dawley rat at 1 mg/kg, po; format: ADME, organism-based; parameters: dose 1 mg/kg, route oral; conditions: in vivo; summary of the method: as §1
CYP1A2 = target: T5, CYP1A2 (Homo sapiens, UniProt P05177); assay: Inhibition of CYP1A2 at 10 uM; format: ADME
T5 sequence (P05177 whole entry): T3 sequence (P05177 whole entry)

Cytochrome P450 3A4 = Cytochrome P450 3A4 (Homo sapiens, UniProt P08684); assay: Inhibition of CYP3A4; format: ADME
Chain of Cytochrome P450 3A4 (P08684 whole entry): as the sequence (P08684 whole entry) above

[25] = target: T1, 5-hydroxytryptamine receptor 2A; assay: Displacement of [125I]DOI from human recombinant 5HT2A receptor expressed in HEK293E cells; format: cell-based; summary of the method: as §4
CYP2C9 = CYP2C9 (Homo sapiens, UniProt P11712); assay: Inhibition of CYP2C9 at 10 uM; format: ADME
Chain of CYP2C9 (P11712 whole entry): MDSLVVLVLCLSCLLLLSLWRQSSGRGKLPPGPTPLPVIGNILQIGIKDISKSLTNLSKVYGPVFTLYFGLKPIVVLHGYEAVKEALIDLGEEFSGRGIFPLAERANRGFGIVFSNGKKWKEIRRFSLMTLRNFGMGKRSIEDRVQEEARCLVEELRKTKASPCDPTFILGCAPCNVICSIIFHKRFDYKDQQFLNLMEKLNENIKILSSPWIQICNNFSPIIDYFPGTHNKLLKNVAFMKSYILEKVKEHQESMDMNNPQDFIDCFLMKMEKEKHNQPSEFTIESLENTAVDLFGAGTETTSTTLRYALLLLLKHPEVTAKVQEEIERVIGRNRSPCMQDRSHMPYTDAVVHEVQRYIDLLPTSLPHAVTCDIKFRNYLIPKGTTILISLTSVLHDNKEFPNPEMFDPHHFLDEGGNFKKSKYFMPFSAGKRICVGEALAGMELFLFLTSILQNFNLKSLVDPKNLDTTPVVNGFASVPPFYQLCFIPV

[26] = Clearance in Sprague-Dawley rat at 1 mg/kg, iv; format: ADME, organism-based; parameters: dose 1 mg/kg, route intravenous; conditions: in vivo; summary of the method: as §3
Rattus norvegicus [27] = assay: Antiobesity activity in Sprague-Dawley rat assessed as reduction of body weight at 30 mg/kg, po after 4 days; format: functional; parameters: scale not given: the % may be the effect or the level left; summary of the method: as §5

Chain of Cytochrome P450 2D6 (P10635 whole entry): as the sequence (P10635 whole entry) above

Cc1cccc2c1C(=O)NC1CNCCN21 (single isomer, unassigned; (+))
IC50 (Cytochrome P450 2D6): > 40 µM
AUC at 4 h [1]: 1.24 µM·h
EC50 [2]: > 10 µM
EC50 [3]: > 10 µM
half-life [4]: 150 min
half-life [5]: 54 min
Tmax [6]: 30 min
AUC at 4 h [7]: 1.04 µM·h
inhibition at 10 µM (CYP2C19): > 50%
Vd [8]: 1.3 L/kg
Drug uptake (Brain [9]): 3010 nmol/kg
concentration at 4 h [10]: 2120 nM
IC50 (Cytochrome P450 1A2): > 40 µM
Ki [11]: 8.6 nM
Drug uptake (Brain [12]): 326 nmol/kg
bioavailability [13]: 49%
Activity (Rattus norvegicus [14]): Non-toxic
inhibition at 10 µM (CYP3A4): > 50%
Ki [15]: 89 nM
IC50 (Cytochrome P450 2C9): > 40 µM
IC50 (Cytochrome P450 2C19): > 40 µM
Cmax [16]: 5.38 µM
AUC(0-inf) [17]: 1.15 µM·h
AUC(0-inf) [18]: 2.34 µM·h
inhibition at 10 µM (hERG): 37%
Activity (Rattus norvegicus [19]): 16%
concentration at 4 h [20]: 219 nM
inhibition at 10 µM (CYP2D6): > 50%
Cmax [21]: 293 nM
Activity (Rattus norvegicus [22]): 22%
EC50 [23]: 45 nM
Tmax [24]: 1 h
inhibition at 10 µM (CYP1A2): > 50%
IC50 (Cytochrome P450 3A4): > 40 µM
Ki [25]: 229 nM
inhibition at 10 µM (CYP2C9): > 50%
clearance [26]: 27 mL/min/kg
Activity (Rattus norvegicus [27]): 4.1%
